Experimental data taken from PMC6405215 (Cell chemical biology, 2018).

Tests used:
human macrophages [1] = assay: Macrophage phagocytosis of serum-treated zymosan; assay type: cell-based; settings: human MΦ; for phagocytosis of STZ, dose response: 0.1pM-10 nM, 15 min preincubation; for increase of phagocytosis of STZ above vehicle: 10 pM
How it was run: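 GM-CSF-differentiated human macrophages were plated at 50,000 cells/well in PBS++ and used 24 h later. Compounds (0.1 pM–10 nM) were added for 15 min at 37 °C, pH 7.45. FITC-labelled serum-treated zymosan was then added at 10:1 for 40 min at 37 °C. Extracellular signal was quenched with trypan blue and fluorescence read at Ex 493/Em 535 nm. Results are % above vehicle, triplicates from 3–4 donors, with curve fitting.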

[2] = test system: mock-transfected macrophages; assay: Real-time phagocytosis of live E. coli, mock-transfected macrophages; assay type: cell-based, human; settings: 10 nM
How it was run: (§1)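 Macrophages were transfected with a human GPR32 expression vector or a mock vector (5 μg) using Jet-PEI. Cells were re-plated on chamber slides 48 h later and imaged 24 h after that in a stage-top incubator. Compound (10 nM) was given for 15 min at 37 °C, then BacLight Green-labelled E. coli at 50:1. Fluorescence was imaged every 10 min for 60 min, 4 fields/well at 40X. Results are % above vehicle from 3 donors.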

DRV1/GPR32 [3] = molecular target: T1, DRV1/GPR32 (Homo sapiens, UniProt O75388); assay: GPR32 cAMP HTRF signaling assay; assay type: cell-based; settings: for effect on forskolin-stimulated cAMP: forskolin 8 μM
How it was run: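 CHO-K1 PathHunter GPR32 cells were seeded at 1,800 cells/well for 20 h, then stimulated with forskolin (8 μM final) plus Ro 20-1724 (100 μM final). Compounds were added as 1:3 dilutions (57 μM–1 nM final) for 30 min at 37 °C. cAMP was read by HTRF as the 665/615 nm ratio ×10,000. Forskolin alone set 0%; DMSO (0.57%) set −100%. Two experiments in triplicate.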

recombinant human DRV1 = recombinant human DRV1 (Homo sapiens, UniProt O75388); assay: Electrical cell substrate impedance sensing; assay type: cell-based; settings: for direction of impedance change: CHO cells expressing DRV1, concentration not stated
How it was run: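 GPR32- or mock-transfected CHO cells were seeded at 0.1×10^6 per well of an 8-well ECIS electrode array. Test compounds were added in serum-free medium at 100 nM–10 μM. Impedance across the monolayer was recorded every 4 s for 10 min at 37 °C. Tracings are representative of 3 independent experiments.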

DRV1/GPR32 [4] = molecular target: T1, DRV1/GPR32; assay: GPR32 PathHunter β-Arrestin Assay; assay type: cell-based
How it was run: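 CHO-K1 PathHunter GPR32 cells were grown with geneticin 800 μg/mL and hygromycin B 300 μg/mL, then seeded at 2,500 cells/well in 1536-well plates overnight. Compounds in DMSO were tested at 11 points (1:3, 57 μM–1 nM) for 90 min at 37 °C, then detection reagent was added for 1 h and luminescence read. DMSO (0.57%) set 0%; a 2-fold signal increase set 100%. Two experiments in triplicate.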

[5] = test system: DRV1-transfected macrophages; assay: Real-time phagocytosis of live E. coli, macrophages overexpressing DRV1/GPR32; assay type: cell-based, human; settings: 10 nM
How it was run: as §1

human macrophages [6] = assay: CD163; assay type: cell-based; settings: 10 nM, 24h; significant only for RvD1
CHO-WT cells = assay: ECIS in wild-type CHO cells; assay type: cell-based, Chinese hamster; settings: 1μM
[7] = hGPR32/DRV1-transfected, 10 min

T1 sequence (O75388 whole entry): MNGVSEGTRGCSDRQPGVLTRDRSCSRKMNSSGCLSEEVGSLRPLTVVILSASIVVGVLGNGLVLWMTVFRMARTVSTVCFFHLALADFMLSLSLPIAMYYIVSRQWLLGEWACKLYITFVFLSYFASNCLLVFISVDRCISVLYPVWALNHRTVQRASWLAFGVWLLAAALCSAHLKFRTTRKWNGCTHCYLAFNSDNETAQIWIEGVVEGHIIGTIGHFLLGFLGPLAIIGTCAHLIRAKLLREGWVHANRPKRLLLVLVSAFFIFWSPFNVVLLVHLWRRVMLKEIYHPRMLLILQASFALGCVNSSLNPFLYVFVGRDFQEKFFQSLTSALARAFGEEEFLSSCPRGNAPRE
Chain of recombinant human DRV1 (O75388 whole entry): as above

| SMILES | phagocytosis of STZ (human macrophages [1]; 0.1–10 nM) | increase of phagocytosis of E. coli above vehicle control ([2]; 10 min) | EC50 (DRV1/GPR32 [3]) [nM] | effect on forskolin-stimulated cAMP (DRV1/GPR32 [3]) | direction of impedance change (recombinant human DRV1) | impedance change (recombinant human DRV1; CHO-DRV1, 100 nM-10 μM) | phagocytosis of STZ, dose response (human macrophages [1]) | increase of phagocytosis of STZ above vehicle (human macrophages [1]) | EC50 (DRV1/GPR32 [4]) [nM] | increase of phagocytosis of E. coli above vehicle control [5, 7] [%] | increase of CD163 levels compared to vehicle (human macrophages [6]) [%] | increase of phagocytosis of E. coli above vehicle control ([2]; 20–30 min) | impedance change (recombinant human DRV1; CHO-hDRV1, 100 nM) | increase of phagocytosis of E. coli above vehicle control ([5]; DRV1-transfected, 20–30 min) [%] | impedance change (recombinant human DRV1; CHO-DRV1 cells, 1μM) | β-arrestin signal increase above basal cell activity (DRV1/GPR32 [4]; GPR32 β-arrestin cells, 11 concentrations 57 μM to 1 nM) | impedance change (CHO-WT cells) | β-arrestin activity (DRV1/GPR32 [4]; dose response) |
| --- | --- | --- | --- | --- | --- | --- | --- | --- | --- | --- | --- | --- | --- | --- | --- | --- | --- | --- |
| NCCc1c[nH]c2ccc(O)cc12 [5-HT] | did not significantly increase phagocytosis | – | – | – | – | – | – | – | – | – | – | – | – | – | – | – | – | – |
| COc1cccc(C(=O)Nc2nnc(S(=O)(=O)N3CCOCC3)s2)c1 [C1A, 3-methoxy-N-(5-morpholin-4-ylsulfonyl-1,3,4-thiadiazol-2-yl)benzamide] | – | ~ 15% | 380 | dose-dependently reduced forskolin-stimulated cAMP release | increased impedance | dose-dependently elicited rapid changes in impedance | enhanced phagocytosis in a dose-dependent manner | 35–40% | 930 | > 70 | 4.7 | – | – | – | – | – | – | – |
| O=C(Nc1nnc(S(=O)(=O)N2CCOCC2)s1)c1cccc(Br)c1 [C1B, 3-bromo-N-(5-morpholin-4-ylsulfonyl-1,3,4-thiadiazol-2-yl)benzamide] | – | – | 320 | dose-dependently reduced forskolin-stimulated cAMP release | increased impedance | dose-dependently elicited rapid changes in impedance | – | – | 3790 | – | – | – | – | – | – | – | – | – |
| Cc1c(-c2cccc(NC(=O)c3ccc(F)c(F)c3)c2)nc2ncccn12 [C2A, 3,4-difluoro-N-[3-(3-methylimidazo[1,2-a]pyrimidin-2-yl)phenyl]benzamide] | – | – | 50 | dose-dependently reduced forskolin-stimulated cAMP release | increased impedance | dose-dependently elicited rapid changes in impedance | enhanced phagocytosis in a dose-dependent manner | 35–40% | 370 | > 40 | 13.3 | – | – | – | – | – | – | – |
| COc1cccc(C(=O)Nc2cccc(-c3nc4ncccn4c3C)c2)c1 [C2B, 3-methoxy-N-[3-(3-methylimidazo[1,2-a]pyrimidin-2-yl)phenyl]benzamide] | – | – | 190 | dose-dependently reduced forskolin-stimulated cAMP release | increased impedance | dose-dependently elicited rapid changes in impedance | – | – | 1170 | – | – | – | – | – | – | – | – | – |
| CC/C=C\C[C@H](O)/C=C/C=C\C=C\C=C\[C@@H](O)[C@@H](O)C/C=C\CCC(=O)O [RvD1, 7S,8R,17S-trihydroxy-4Z,9E,11E,13Z,15E,19Z-docosahexaenoic acid, reference compound] | – | – | – | – | reduced impedance | – | dose-dependently increased phagocytosis | ~ 60% | – | – | 25.7 | 30–40% | time-dependently reduced impedance | > 100 | – | – | – | – |
| COc1ccccc1N1CCN(CCN(C(=O)c2ccc(F)cc2)c2ccccn2)CC1 [pMPPF, 4-Fluoro-N-{2-[4-(2-methoxyphenyl)-1-piperazinyl]ethyl}-N-(2-pyridinyl)benzamide, reference compound] | – | – | – | dose-dependently reduced forskolin-stimulated cAMP release | increased impedance | – | enhanced phagocytosis in a dose-dependent manner | ~ 60% | 1160 | – | 13.7 | – | – | > 50 | increased | ~ 30% | did not give significant impedance changes | – |
| COc1ccccc1N1CCN(CCN(C(=O)c2ccc(I)cc2)c2ccccn2)CC1 [pMPPI, 4-iodo-N-{2-[4-(2-methoxyphenyl)-1-piperazinyl]ethyl}-N-(2-pyridinyl)benzamide, reference compound] | – | – | 2500 | increased forskolin-stimulated cAMP release | reduced impedance | – | enhanced phagocytosis in a dose-dependent manner | significantly less potent than pMPPF | – | – | 20.0 | – | – | – | reduced impedance | – | did not give significant impedance changes | not β-arrestin activities |
